{"source": "ChEMBL document CHEMBL1275429", "about": "“Pharmacodynamic characterization of ceftobiprole in experimental pneumonia caused by phenotypically diverse Staphylococcus aureus strains” (Antimicrob Agents Chemother, 2008)", "key": {"Staphylococcus aureus [1]": {"tested_on": "Staphylococcus aureus", "assay": "Antimicrobial activity against methicillin-susceptible Staphylococcus aureus ATCC 29213 by broth microdilution method", "format": "functional", "procedure,_shortened": "(§1)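 Broth microdilution run in triplicate following CLSI guidelines. Isolates were stored at –80°C in double-strength skim milk and subcultured twice on Trypticase soy agar with 5% sheep blood before testing.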"}, "[2]": {"assay": "fT>MIC in neutropenic BALB/cAnNCr mouse plasma infected with Staphylococcus aureus at 1 to 25 mg/kg, sc administered 1 to 5 times/day after 24 hrs HPLC", "format": "functional", "settings": "route subcutaneous", "procedure,_shortened": "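Exposure indices used free plasma drug, correcting with 19% mouse protein binding supplied by the sponsor. The regimens were s.c. 1–25 mg/kg given 1–5 times daily for 24 h to neutropenic mice with S. aureus pneumonia. MICs were determined in triplicate by CLSI broth microdilution. PK came from the single-dose HPLC study.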"}, "[3]": {"assay": "fCmax/MIC required for 80% inhibition of Staphylococcus aureus infection in neutropenic BALB/cAnNCr mouse", "format": "functional"}, "Staphylococcus aureus [4]": {"tested_on": "Staphylococcus aureus", "assay": "Antimicrobial activity against methicillin-susceptible Staphylococcus aureus 25923 infected in BALB/cAnNCr mouse assessed as decrease in bacterial density in lungs at 1 to 25 mg/kg, sc administered as 1 to 5 times/day after 24 hrs […] relative to control", "format": "functional", "settings": "dose mg/kg 1-5; route subcutaneous", "procedure,_shortened": "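Neutropenic mice given oral S. aureus inoculum (10^7 CFU/ml in 3% mucin). s.c. dosing of 1–25 mg/kg, once to five times daily, began 6 h post-infection and ran 24 h, five mice per group, with sham-treated controls. Lung homogenates were plated on blood and Columbia agar at 35°C up to 48 h. Log10 CFU/ml at 24 h was compared with untreated controls.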"}, "[5]": {"assay": "fCmax/MIC required for 50% inhibition of Staphylococcus aureus infection in neutropenic BALB/cAnNCr mouse", "format": "functional"}, "[6]": {"assay": "Tmax in neutropenic BALB/cAnNCr mouse infected with Staphylococcus aureus at 25 mg/kg, sc administered as single dose after 6 hrs of infection", "format": "ADME, organism-based", "set-up": "dose 25 mg/kg, route subcutaneous", "settings": "in vivo", "procedure,_shortened": "(§2)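 Neutropenic female mice (cyclophosphamide i.p. 250 mg/kg day −4, 100 mg/kg day −1) with HA-MRSA 56 pneumonia (oral inoculum, 10^7 CFU/ml in 3% mucin). Single s.c. dose in sterile water. Plasma by intracardiac puncture at 0.25–4 h, six mice per time point, stabilized with citric acid. Assayed by validated HPLC (LOQ 0.01 µg/ml). Parameters from one-compartment analysis.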"}, "[7]": {"assay": "fT>MIC required for stasis inhibition of Staphylococcus aureus infection in neutropenic BALB/cAnNCr mouse", "format": "functional"}, "[8]": {"assay": "fT>MIC required for 50% inhibition of methicillin-susceptible Staphylococcus aureus 25923 infection in neutropenic BALB/cAnNCr mouse", "format": "functional"}, "[9]": {"assay": "Tmax in neutropenic BALB/cAnNCr mouse infected with Staphylococcus aureus at 1 mg/kg, sc administered as single dose after 6 hrs of infection", "format": "ADME, organism-based", "set-up": "dose 1 mg/kg, route subcutaneous", "settings": "in vivo", "procedure,_shortened": "as §2"}, "[10]": {"assay": "fT>MIC required for 80% inhibition of community acquired methicillin-resistant Staphylococcus aureus 144 infection in neutropenic BALB/cAnNCr mouse", "format": "functional", "procedure,_shortened": "(§3)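 Same neutropenic murine pneumonia model, with 24-h lung log10 CFU change (5 mice per group; 1–25 mg/kg s.c., 1–5 times daily). […] ED50, ED80 and stasis exposures were taken from a sigmoid Emax fit for each isolate.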"}, "[11]": {"assay": "Elimination half life in neutropenic BALB/cAnNCr mouse infected with Staphylococcus aureus at 1 mg/kg, sc administered as single dose after 6 hrs of infection", "format": "ADME, organism-based", "set-up": "dose 1 mg/kg, route subcutaneous", "settings": "in vivo", "procedure,_shortened": "as §2"}, "[12]": {"assay": "fT>MIC required for 80% inhibition of methicillin-susceptible Staphylococcus aureus […] infection in neutropenic BALB/cAnNCr mouse", "format": "functional"}, "Staphylococcus aureus [13]": {"tested_on": "Staphylococcus aureus", "assay": "Antimicrobial activity against hospital acquired methicillin-resistant Staphylococcus aureus 149 by broth microdilution method", "format": "functional", "procedure,_shortened": "as §1"}, "Staphylococcus aureus [14]": {"tested_on": "Staphylococcus aureus", "assay": "Antimicrobial activity against methicillin-susceptible Staphylococcus aureus 29213 infected in BALB/cAnNCr mouse assessed as decrease in bacterial density in lungs at 1 to 25 mg/kg, sc administered as 1 to 5 times/day after 24 hrs […] relative to control", "format": "functional", "settings": "route subcutaneous", "procedure,_shortened": "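Female BALB/cAnNCr mice (7–9 weeks) were made neutropenic with cyclophosphamide i.p. at 250 mg/kg on day −4 and 100 mg/kg on day −1. Under isoflurane, mice received an oral inoculum in 3% mucin/saline, with nostrils blocked until aspiration. Drug (1–25 mg/kg s.c., once to five times daily, water vehicle) or sham started 6 h post-inoculation. Lungs were harvested at 24 h, homogenized and plated on blood and Columbia agar at 35°C. Mean log10 CFU/ml was compared with the 0-h untreated baseline; 5 mice per group.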"}, "[15]": {"assay": "fT>MIC required for stasis inhibition of methicillin-susceptible Staphylococcus aureus 25923 infection in neutropenic BALB/cAnNCr mouse", "format": "functional"}, "[16]": {"assay": "fT>MIC required for 50% inhibition of Staphylococcus aureus infection in neutropenic BALB/cAnNCr mouse", "format": "functional"}, "[17]": {"assay": "Cmax in neutropenic BALB/cAnNCr mouse infected with Staphylococcus aureus at 25 mg/kg, sc administered as single dose after 6 hrs of infection", "format": "ADME, organism-based", "set-up": "dose 25 mg/kg, route subcutaneous", "settings": "in vivo", "procedure,_shortened": "as §2"}, "[18]": {"assay": "Elimination clearance in neutropenic BALB/cAnNCr mouse infected with Staphylococcus aureus at 2.5 mg/kg, sc administered as single dose after 6 hrs of infection", "format": "ADME, organism-based", "set-up": "dose 2.5 mg/kg, route subcutaneous", "settings": "in vivo", "procedure,_shortened": "(§4)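 Female BALB/cAnNCr mice (7-9 weeks, 15-22 g) made neutropenic with cyclophosphamide, 250 mg/kg i.p. on day -4 and 100 mg/kg i.p. on day -1. Infected by oral aspiration of HA-MRSA 56 (10^7 CFU/ml in 3% mucin/saline). Single s.c. dose in sterile water given 6 h post-challenge. Plasma (EDTA, citric acid-stabilized) taken at 0.25-4 h, six mice per time point. Assayed by validated HPLC (LOQ 0.01 µg/ml); one-compartment analysis.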"}, "Mus musculus [19]": {"tested_on": "Mus musculus", "assay": "Volume of distribution in neutropenic BALB/cAnNCr mouse infected with Staphylococcus aureus at 25 mg/kg, sc administered as single dose after 6 hrs of infection", "format": "ADME, organism-based", "set-up": "dose 25 mg/kg, route subcutaneous", "settings": "in vivo", "procedure,_shortened": "as §2"}, "[20]": {"assay": "fT>MIC required for 50% inhibition of hospital acquired methicillin-resistant Staphylococcus aureus 56 infection in neutropenic BALB/cAnNCr mouse", "format": "functional", "procedure,_shortened": "as §3"}, "[21]": {"assay": "Elimination half life in neutropenic BALB/cAnNCr mouse infected with Staphylococcus aureus at 2.5 mg/kg, sc administered as single dose after 6 hrs of infection", "format": "ADME, organism-based", "set-up": "dose 2.5 mg/kg, route subcutaneous", "settings": "in vivo", "procedure,_shortened": "as §4"}, "Mus musculus [22]": {"tested_on": "Mus musculus", "assay": "Volume of distribution in neutropenic BALB/cAnNCr mouse infected with Staphylococcus aureus at 1 mg/kg, sc administered as single dose after 6 hrs of infection", "format": "ADME, organism-based", "set-up": "dose 1 mg/kg, route subcutaneous", "settings": "in vivo", "procedure,_shortened": "as §2"}, "[23]": {"assay": "fAUC/MIC required for 80% inhibition of Staphylococcus aureus infection in neutropenic BALB/cAnNCr mouse", "format": "functional"}, "Staphylococcus aureus [24]": {"tested_on": "Staphylococcus aureus", "assay": "Antimicrobial activity against community acquired methicillin-resistant Staphylococcus aureus 146 by broth microdilution method", "format": "functional", "procedure,_shortened": "as §1"}, "Staphylococcus aureus [25]": {"tested_on": "Staphylococcus aureus", "assay": "Antimicrobial activity against community acquired methicillin-resistant Staphylococcus aureus 144 by broth microdilution method", "format": "functional", "procedure,_shortened": "as §1"}, "[26]": {"assay": "Elimination half life in neutropenic BALB/cAnNCr mouse infected with Staphylococcus aureus at 25 mg/kg, sc administered as single dose after 6 hrs of infection", "format": "ADME, organism-based", "set-up": "dose 25 mg/kg, route subcutaneous", "settings": "in vivo", "procedure,_shortened": "as §2"}, "[27]": {"assay": "AUC (0 to infinity) in neutropenic BALB/cAnNCr mouse infected with Staphylococcus aureus at 1 mg/kg, sc administered as single dose after 6 hrs of infection", "format": "ADME, organism-based", "set-up": "time infinity, dose 1 mg/kg, route subcutaneous", "settings": "plasma", "procedure,_shortened": "as §2"}}, "data": [{"smiles": "Nc1nc(/C(=N/O)C(=O)N[C@@H]2C(=O)N3C(C(=O)O)=C(/C=C4\\CCN([C@@H]5CCNC5)C4=O)CS[C@H]23)ns1", "note": "[CEFTOBIPROLE]", "values": [{"measurement": "MIC", "setting": "Staphylococcus aureus [1]", "result": 0.25, "unit": "µg/mL"}, {"measurement": "fT>MIC", "setting": "[2]", "result": 3, "unit": "%"}, {"measurement": "fCmax/MIC", "setting": "[3]", "result": 2}, {"measurement": "log10cfu", "setting": "Staphylococcus aureus [4]", "result": 4.2}, {"measurement": "fCmax/MIC", "setting": "[5]", "result": 2}, {"measurement": "Tmax", "setting": "[6]", "result": 28.2, "unit": "min"}, {"measurement": "fT>MIC", "setting": "[7]", "result": 11, "unit": "%"}, {"measurement": "fT>MIC", "setting": "[8]", "result": 8.1, "unit": "%"}, {"measurement": "Tmax", "setting": "[9]", "result": 28.8, "unit": "min"}, {"measurement": "fT>MIC", "setting": "[10]", "result": 14.3, "unit": "%"}, {"measurement": "half-life", "setting": "[11]", "result": 15, "unit": "min"}, {"measurement": "fT>MIC", "setting": "[12]", "result": 19.5, "unit": "%"}, {"measurement": "MIC", "setting": "Staphylococcus aureus [13]", "result": 1, "unit": "µg/mL"}, {"measurement": "log10cfu", "setting": "Staphylococcus aureus [14]", "result": 3.9}, {"measurement": "fT>MIC", "setting": "[15]", "result": 7.6, "unit": "%"}, {"measurement": "fT>MIC", "setting": "[16]", "result": 12, "unit": "%"}, {"measurement": "Cmax", "setting": "[17]", "result": 38600, "unit": "ng/mL"}, {"measurement": "CL/F", "setting": "[18]", "result": 16.2, "unit": "mL/min/kg"}, {"measurement": "Vd", "setting": "Mus musculus [19]", "result": 0.41, "unit": "L/kg"}, {"measurement": "fT>MIC", "setting": "[20]", "result": 13.7, "unit": "%"}, {"measurement": "half-life", "setting": "[21]", "result": 27, "unit": "min"}, {"measurement": "Vd", "setting": "Mus musculus [22]", "result": 0.19, "unit": "L/kg"}, {"measurement": "fAUC/MIC", "setting": "[23]", "result": 3}, {"measurement": "MIC", "setting": "Staphylococcus aureus [24]", "result": 2, "unit": "µg/mL"}, {"measurement": "MIC", "setting": "Staphylococcus aureus [25]", "result": 1, "unit": "µg/mL"}, {"measurement": "half-life", "setting": "[26]", "result": 24, "unit": "min"}, {"measurement": "AUC(0-inf)", "setting": "[27]", "result": 1840, "unit": "ng·h/mL"}]}]}
